HNF4A DNA FP = change in binding of human HNF4 alpha to DNA; 360,000 tested, 0.3% active; activity change, % at 10 µM; HNF4a-FITC DNA binding, fluorescence polarization, 1 h; AID 1224865; in the data active = activity change above about 30%, passing the limit was not always enough
IDE act = boosts human insulin-degrading enzyme activity in HEK cells. P14735. FAbeta-B cleavage, fluorescence polarization; 0% vehicle, 100% cell-free pure enzyme wells. 340,000 tested, 0.073% active. AID 493087. activation, % at 5.96 µM;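 active = activation above the mean of all tested compounds plus 3 SD, set per screening campaign, cut at about 17% in these data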
TPT1 inhibitor = inhibitors of Candida albicans tRNA 2'-phosphotransferase TPT1. recombinant caTPT1, FP RNA substrate dephosphorylation. inhibition, % at 5 µM. 300,000 tested, 0.81% active. AID 1962;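 active = inhibition above the mean of all tested compounds plus 3 SD, set per screening campaign, cut at about 24% in these data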;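 note: plate controls were DMSO alone for no effect and ferristatin control at 100 nM for full effect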
Rpn11 inh = blocks the human proteasome subunit Rpn11; inhibition, % at 20 µM; 360,000 tested, 0.59% active; human 26S proteasome, Ub4-pepOG fluorescence polarization; 20S core pre-blocked with epoxomicin;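 active = inhibition at 20 µM, scaled to each plate's controls, above about 33%, limit read from the data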
Target sequence (O00487 whole entry, looked up): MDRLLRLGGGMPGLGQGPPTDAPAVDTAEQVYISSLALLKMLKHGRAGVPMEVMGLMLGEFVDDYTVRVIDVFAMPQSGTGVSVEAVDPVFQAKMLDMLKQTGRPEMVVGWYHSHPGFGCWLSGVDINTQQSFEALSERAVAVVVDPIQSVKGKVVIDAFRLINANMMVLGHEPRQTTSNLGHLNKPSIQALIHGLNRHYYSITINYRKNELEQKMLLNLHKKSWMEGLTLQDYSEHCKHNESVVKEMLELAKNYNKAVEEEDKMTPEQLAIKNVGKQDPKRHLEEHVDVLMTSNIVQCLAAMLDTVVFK
IDE inh = inhibits human insulin-degrading enzyme in HEK cells | P14735 | FAbetaB cleavage, fluorescence polarization | inhibition, % at 5.59 µM | 320,000 tested, 0.41% active | AID 434962;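 active = percent inhibition above the average of all tested compounds plus 3 SD, set per screening campaign, cut at about 16% in these data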;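 note: IDE supplied by intact live HEK cells; FP after avidin binding of uncleaved biotin substrate so inhibition keeps polarization high; 0% = DMSO wells and 100% = 60 µM reference IDE inhibitor Ii1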
CSN deneddyl inh = inhibitors of human CSN-mediated cullin deneddylation; Q92905; Purified CSN, SCF-Nedd8-OG deneddylation, fluorescence polarization; inhibition, % at 12.5 µM; 360,000 tested, 0.38% active; AID 651999;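 active = pattern-corrected inhibition above about 35%, with an unprinted fluorescence ratio check between 0.5 and 1.5, limit read from the data, passing the limit was not always enough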;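 note: 0% = enzyme with substrate and 100% = substrate without enzyme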
Target sequence (Q92905 whole entry, looked up, one chain of several): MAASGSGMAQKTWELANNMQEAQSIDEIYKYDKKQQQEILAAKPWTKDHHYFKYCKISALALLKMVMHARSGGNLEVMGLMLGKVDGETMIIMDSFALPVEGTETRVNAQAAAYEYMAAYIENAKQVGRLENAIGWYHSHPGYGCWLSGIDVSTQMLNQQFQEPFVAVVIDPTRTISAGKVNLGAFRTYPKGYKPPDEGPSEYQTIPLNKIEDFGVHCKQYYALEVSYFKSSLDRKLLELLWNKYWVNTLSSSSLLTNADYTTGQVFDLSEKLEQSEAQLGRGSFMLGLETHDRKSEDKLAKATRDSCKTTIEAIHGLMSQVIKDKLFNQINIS
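Schedule: reaction 90 min, room temperature / Assay system: HEK293T-derived human Csn5 enzyme / Input: Csn5 at 0.24 nM final / Measure: inhibition of Csn5 cleavage, % / Control set: substrate-only high control, full reaction low control / Technique: fluorescence polarization of the substrate / Buffer or medium: Tris/NaCl/DTT buffer, pH 7.5 / Reagent: SCFSkp2-Nedd8OG substrate at 10 nM final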
caTPT1 confirm = TPT1 (C. albicans) inhibition, confirmation | shares compounds with TPT1 inhibitor | recombinant caTPT1, fluorescence polarization, RNase T1 coupled | inhibition, % at 5 µM | 2,400 tested, 74% active | AID 2149;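 active = inhibition above the primary screen limit, the mean inhibition of all tested compounds plus 3 SD, cut at about 25% in these data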
RNase T1 inh = RNase T1 inhibition in TPT1 counter-screen | shares compounds with TPT1 inhibitor | RNase T1 cleavage, fluorescence polarization, 1536-well | inhibition, % at 5 µM | 2,400 tested, 83% active | AID 2153;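 active = inhibition above the solvent-only control well mean plus 3 SD, limit set per screening run, cut at about 23% in these data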;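 note: plate controls were DMSO wells with enzyme for no effect and wells without RNase T1 for full effect; inhibitors block cleavage so intact labeled substrate keeps polarization high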
* marks the source's active call; other numbers are inactive results; · = not tested or not shown; ! = not confirmed by another sample. Hits are enriched below; roughly 1.7% of the tested compounds scored in any of these assays.

SMILES | HNF4A DNA FP | IDE act | TPT1 inhibitor | Rpn11 inh | IDE inh | CSN deneddyl inh | caTPT1 confirm | RNase T1 inh
CC(=O)NC/C(C)=N\Nc1ccc([N+](=O)[O-])cc1 | 10 | -3 | 32* | 36 | 4 | 13 | 43* | 55*
O=C(c1ccc2c(c1)OCO2)C1CCCN(Cc2ccc(OC(F)F)cc2)C1 (stereo not given) | 0 | 1 | -4 | 8 | 0 | -3 | · | ·
COC(=O)[C@@]1(Cc2ccccc2)[C@H]2C(=O)N(C)C(=O)[C@H]2[C@H]2CN=C(SCc3ccc(Cl)cc3)N21 | -2 | 1 | · | -2 | · | -5 | · | ·
COC(=O)c1ccc(-n2cc(-c3ccc(OC)cc3)[nH]c2=S)cc1 | 30 | 1 | 38* | 30 | 5 | 5 | 31* | 40*
Cc1cccc(-c2nc(Nc3ccc(N4CCOCC4)cc3)c3ccccc3n2)c1 | 4 | 3 | 3 | 0 | -1 | -11 | · | ·
COc1ccc(Cn2nnnc2C(c2ccccc2Cl)N2CCC(C(N)=O)CC2)cc1 (stereo not given) | 4 | -5 | 0 | 2 | -5 | 0 | · | ·
Oc1ccc(C[C@@H]2CNC(=S)N2CCc2cc(C(F)(F)F)cc(C(F)(F)F)c2)cc1 | -8 | 2 | -4 | 6 | 4 | 1 | · | ·
O=C(NCc1ccc2c(c1)OCO2)C1CC(=O)N(CCc2ccc(Cl)cc2)C1 (stereo not given) | 2 | -1 | 1 | -5 | -1 | 0 | · | ·
Cc1cc(=O)oc2c(C)c(OC(C)C(=O)NCCN3CCOCC3)ccc12 (stereo not given) | 1 | 3 | -3 | 0 | -5 | 2 | · | ·
O=C(O)/C=C/c1cn(-c2ccccc2)nc1-c1cccc([N+](=O)[O-])c1 | -3 | 1 | 0 | -1 | 6 | -3 | · | ·
CN1C(=O)[C@H]2[C@@H](c3ccc(C(F)(F)F)cc3)N[C@]3(CCCN(Cc4cccn4C)C3=O)[C@H]2C1=O | 1 | · | · | -19 | · | 3 | · | ·
O=C(NCc1ccc(Cl)c(Cl)c1)c1cc(C2CCCCN2C(=O)CCc2ccccc2)on1 (stereo not given) | -1 | · | · | 3 | · | -2 | · | ·
COc1ccc(/C(O)=C/c2nc3ccccc3n(-c3ccccc3)c2=O)cc1 | 50* | 0 | 67* | 31 | -7 | 1 | 66* | 95*
CCOc1ccc(Cn2c(O)cc(=O)[nH]c2=O)cc1 | 1 | 5 | 39* | 14 | 2 | 14 | 19 | 24*
CCc1ccc2[nH]c(O)c(N=Nc3nc(-c4ccccc4)cs3)c2c1 | 14 | 8 | 43* | 33 | 2 | 8 | 26* | 40*
Oc1ccc2ccccc2c1-c1sc(Nc2ccccc2)n[n+]1-c1ccc(F)cc1 | -68 | 2 | 29* | -31 | -2 | -72 | -12 | 3
CN(C)CCCN(C(=O)c1ccc(Br)s1)c1nc2cc3c(cc2s1)OCCO3 | 1 | 3 | 31* | -3 | 5 | 5 | 28* | 30*
CC(=O)Oc1c(C)c(OC(C)=O)c2c(c1C(C)=O)OC1CC(=O)C(C(C)=O)=C(O)C21C (stereo not given) | 4 | 5 | 5 | 13 | -1 | 3 | · | ·
OCCCc1nc2n(n1)C(c1ccccc1)C=C(c1ccc(F)cc1)N2 (stereo not given) | -4 | 4 | 12 | -15 | 3 | -10 | · | ·
O=C(O)c1cc(O)c2c(c1)[C@@H]([C@H]1c3cc(C(=O)O)cc(O)c3C(=O)c3c(O[C@@H]4O[C@H](CO)[C@@H](O)[C@H](O)[C@H]4O)cccc31)c1cccc(OC3O[C@H](CO)[C@@H](O)[C@H](O)[C@H]3O)c1C2=O (stereo not given in full) | -87 | 3 | 77* | 34 | -1 | 45 | 84* | 6
O=[N+]([O-])c1c(Nc2ccccn2)cc(Cl)c2nonc12 | 16 | -10 | 128* | · | 1 | -76 | 135* | 130*
Cc1ccc(/C(C#N)=C\c2ccc(N3CCOCC3)o2)cc1 | 80* | -23 | 121* | · | 0 | 27 | 154* | 147*
Cn1cnnc1SCC(=O)Nc1ccc2nc(SCc3cccc4ccccc34)sc2c1 | 0 | -12 | -1 | 1 | 6 | 5 | · | ·
N#Cc1cccc(CN2CCC(=O)N([C@H](CO)Cc3ccccc3)CC2)c1 | 1 | 2 | -2 | -11 | 1 | -4 | · | ·
CCCCSCc1[nH]c(=O)[nH]c1C(=O)CCCCC(=O)OCC | 0 | 0 | 0 | 1 | -1 | 0 | · | ·
SMILES | HNF4A DNA FP | IDE act | TPT1 inhibitor | Rpn11 inh | IDE inh | CSN deneddyl inh | caTPT1 confirm | RNase T1 inh
COc1ccc(CN(C)CC(=O)NC(C)c2ccccc2)c(OC)c1 (stereo not given) | 3 | 1 | 99* | -6 | 3 | 3 | 8 | 10
Cc1ccc(S(=O)(=O)N(c2nc(N(C)C)nc(N(C)C)n2)n2cnnc2)cc1 | -1 | 3 | 29* | -6 | 1 | -3 | 7 | 12
COc1ccc(CNC(=O)CN(C(=O)c2csnn2)c2ccc3c(c2)OCCO3)cc1 | 0 | 0 | 3 | 2 | -2 | 3 | · | ·
O=[N+]([O-])c1cc(C(F)(F)F)ccc1NCCCN1CCOCC1 | 6 | -9 | -3 | -5 | -6 | -3 | · | ·
COC1=C/C(=C/c2c(O)c(C#N)c3ccccn23)C=CC1=O | 3 | -10 | 30* | 16 | 5 | 1 | 10 | 13
NS(=O)(=O)c1ccc(N/N=C/c2cn(-c3ccccc3)nc2-c2ccccc2)c([N+](=O)[O-])c1 | 2 | 8 | 4 | 7 | -2 | -3 | · | ·
CCN(CC)c1ccc(/C=C2\SC(=O)N(C(C)C)C2=O)o1 | 81 | · | 178* | · | 8 | 0 | 172* | 157*
Cc1ccc(S(=O)(=O)NCCNC(=O)CN2CCOCC2)cc1 | -2 | 4 | -3 | -3 | 2 | 6 | · | ·
CC(C)c1cc(=O)oc2c3c4c(cc12)CCCN4CCC3 | 13 | 1 | 29* | 1 | 2 | 2 | 32* | 41*
O=S(=O)(Nc1nc2ccccc2nc1Nc1ccc2c(c1)OCCO2)c1cccs1 | 48* | 6 | 78* | · | -2 | 51* | 90* | 96*
CS(=O)(=O)Nc1ccc(-c2ccc(/C=C3\SC(N)=NC3=O)o2)cc1 | 42* | -11 | 44* | 22 | 7 | 10 | 54* | 68*
COc1ccccc1/C=C/C=C1\Oc2c(ccc(O)c2CN(C)C)C1=O | 58 | -17 | 32* | · | 10 | 60 | 33* | 45*
CCn1c2ccccc2c2cc(NC(=O)COC(=O)c3ccc(NC(=O)CC#N)cc3)ccc21 | -9 | -2 | 3 | 11 | -2 | 43* | · | ·
CCN(CC(=O)Nc1c(F)cccc1F)C(=O)CSc1nnc(-c2ccco2)n1CC | 2 | 1 | 3 | -5 | -3 | 4 | · | ·
CCOC(=O)Cn1c(=NC(=O)C2COc3ccccc3O2)sc2cc(S(N)(=O)=O)ccc21 (stereo not given) | 2 | 1 | -3 | -3 | 2 | -5 | · | ·
N#C/C(=C\c1ccc(O)c(O)c1)C(=O)c1ccc(O)c(O)c1 | -7 | -2 | 27* | · | 4 | 167 | 69* | 74*
Cc1cccc(CN2C(=O)N/C(=C/c3ccc(C)s3)C2=O)c1 | 35* | 4 | 98* | · | 4 | 17 | 87* | 95*

Source: PubChem BioAssay (several laboratories)
